# Measured values collected from several papers.
# Compare with care: the assays were run in different laboratories.
# Target: TGF-beta receptor type-1 (TGFBR1, Homo sapiens, UniProt P36897)
Compound,assay,conditions,measurement,value
Nc1ncnc2occ(-c3ccc(NC(=O)Nc4cc(C(F)(F)F)ccc4F)cc3)c12,cell-free assay,20 µM,remaining signal,52%
COc1cccc(F)c1Cn1cnc(-c2ccc(F)cc2)c1-c1ccncc1,"cell-free assay, TR-FRET",1 µM,inhibition,20%
Cc1cc(-n2nc(Cc3cc(F)cc(C(F)(F)F)c3)nc2C)ccc1C(N)=O,"cell-free assay, competition with immobilised ligand",1 µM,remaining binding,94%
COc1cc(Nc2cnc(C#N)c(O[C@H](C)CN(C)C)n2)ncc1-c1cnn(C)c1,"enzyme activity, inhibitor, radiometric",1 µM,remaining activity,122%
CCCCN(CCCC)C(=O)CN1C[C@H](c2cc(OC)c3c(c2)OCO3)[C@@H](C(=O)O)[C@@H]1CC(C)(C)CCC,"cell-free assay, competition with immobilised ligand",1 µM,remaining binding,98.6%
O=C(Nc1cnn(-c2csc(C(=O)NC3COC3)c2)c1)Nc1c(F)cccc1Cl,"enzyme activity, inhibitor",5 µM,remaining activity,97.4%
Fc1ccc(-c2c(-c3ccncc3)ncn2-c2ccc3ccccc3c2)cc1,"cell-free assay, TR-FRET",1 µM,inhibition,21%
COc1cc(-c2cc(-c3ccc(N4CCNCC4)cc3)cnc2C)cc(OC)c1OC,"enzyme activity, inhibitor",0.1 µM,inhibition,3%
CSc1cccnc1N1CCN(Cc2nc3ccccc3[nH]2)CC1,"cell-free assay, competition with immobilised ligand",1 µM,remaining binding,100%
COc1cc(/C=C/C(=O)CC(=O)/C=C/c2ccc(O)c(OC)c2)ccc1O,"enzyme activity, inhibitor",1 µM,activity vs control,82%
Cc1ccc(NC(=O)c2ccc(CN3CCN(C)CC3)cc2)cc1Nc1nc(-c2cccnc2)cs1,cell-free assay,0.5 µM,remaining signal,98.5%
C[C@H](c1cccc(C#N)c1)n1cc(Cl)cc(C(N)=O)c1=N,"cell-free assay, competition with immobilised ligand",1 µM,remaining binding,100%
CS(=O)(=O)Nc1cccc(-c2csc(NC(=O)CSc3nc4nccnc4c(=O)n3CCc3ccccc3)n2)c1,"enzyme activity, inhibitor",10 µM,inhibition,5%
CC(C)(O)[C@H]1CC[C@H](Nc2ccc3ncc(-c4cccc(C(F)(F)F)c4)n3n2)CC1,"enzyme activity, inhibitor",1 µM,remaining activity,108%
CC(C)(C)c1nc2c(s1)c1nc(N)ncc1c1ccc(NS(=O)(=O)c3c(F)cccc3F)c(F)c12,"enzyme activity, inhibitor, radiometric",1 µM,remaining activity,102%
CCOc1cc(-c2nncn2C)ccc1Nc1ncc2cc(C)nc(NCC(C)(C)C)c2n1,"cell-free assay, TR-FRET",1 µM,inhibition,≤ 15%
N#CCCc1ccc2c(c1)-c1[nH]c3ccc([N+](=O)[O-])cc3c1CC(=O)N2,cell-free assay,0.5 µM,remaining signal,103%
Fc1ccc(-c2ncn(-c3ccc(-c4ccccc4)cc3)c2-c2ccncc2)cc1,"cell-free assay, TR-FRET",1 µM,inhibition,15%
CN(C)c1ncnc(-c2ccc3nc(Nc4cc(CN5CCN(C(=O)CC(F)(F)F)CC5)ccn4)[nH]c3c2)c1Cl,"cell-free assay, competition with immobilised ligand",1 µM,remaining binding,100%
O=C1Nc2ccc(Cl)cc2C1=Cc1cc(Cl)c(O)c(Cl)c1,cell-free assay,0.5 µM,remaining signal,102%
NS(=O)(=O)c1cc(NC(=O)C2(c3ccccc3Cl)CC2)ccc1Oc1cccc(Cl)c1,"cell-free assay, competition with immobilised ligand",1 µM,remaining binding,82%
C=CC(=O)Nc1cc(Nc2nccc(Nc3cc(Cl)c(F)cc3C(C)(C)O)n2)c(OC)cc1N1CC[C@@H](N(C)C)C1,"enzyme activity, inhibitor",1 µM,inhibition,42%
CC(=O)C1=C(C)N(c2cccc(C(F)(F)F)c2)C(=O)N[C@@H]1c1ccc(C#N)nc1,"cell-free assay, competition with immobilised ligand",1 µM,remaining binding,99.2%
Cc1cnc(NC2CCOCC2)nc1-n1cnc(C(=O)NC(CN)c2cc(F)cc(Cl)c2)c1 (stereo not shown),"enzyme activity, inhibitor, radiometric",1 µM,remaining activity,98%
O=C1NC(=O)c2cc(Nc3ccc(F)cc3)c(Nc3ccc(F)cc3)cc21,cell-free assay,0.5 µM,remaining signal,98.1%
Fc1ccc(-c2ncn(-c3ccccc3)c2-c2ccncc2)cc1,"cell-free assay, TR-FRET",1 µM,inhibition,31%
CCOC(=O)c1cc2cc(-c3cc(C(=O)NCc4ccc(C(=O)O)cc4)nn3C)ccc2[nH]1,"cell-free assay, competition with immobilised ligand",0.1 µM,remaining binding,100%
C#Cc1cccc(Nc2ncnc3cc(OCCOC)c(OCCOC)cc23)c1,cell-free assay,0.5 µM,remaining signal,99.1%
